# From ChEMBL document CHEMBL3112586, “Synthesis of neolignans as microtubule stabilisers” (Bioorg Med Chem, 2014)
# The source made the active and inactive calls. The calls are words filed in the database; no cut-off is given here.
# What was measured:
# MCF7 [1] = experiment: Induction of microtubule polymerization in human MCF7 cells assessed as actin-tubulin cytoskeleton stabilization at 10 to 40 uM by confocal microscopy; type: cell-based
# In short: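 MCF-7 cells treated, immunostained for actin and tubulin, and examined by confocal microscopy; paclitaxel-treated cells as positive control.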
# MCF7 [2] = experiment: Cell cycle arrest in human MCF7 cells assessed as accumulation at G1 phase at 5 to 30 uM after 24 hrs by propidium iodide staining-based FACS analysis; type: functional
# In short: (§1)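 MCF-7 in DMEM, 10% FBS, 37 °C, 5% CO2; treated 24 h, harvested, washed cold PBS, resuspended 2 × 10⁶ cells/ml, fixed absolute ethanol, RNase A treated, propidium iodide (50 µg/mL) 30 min room temperature; DNA content by flow cytometry; phase distribution versus untreated control.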
# MCF7 [3] = experiment: Cell cycle arrest in human MCF7 cells assessed as increase in sub-diploid population after 24 hrs by propidium iodide staining-based FACS analysis; type: functional; in short: as §1
# MCF7 [4] = experiment: Cytotoxicity against human MCF7 cells after 48 to 72 hrs by MTT assay; type: functional, cell-based
# In short: (§2)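 Cells in DMEM, 10% FBS, 37 °C, 5% CO2, plated and incubated 24 h; compounds diluted in phenol-red-free DMEM with 0.5% FBS, vehicle control; after exposure, MTT (5 mg/mL stock) added 3 h, formazan dissolved in DMSO, absorbance 570 nm; IC50 derived; podophyllotoxin and tamoxifen positive controls.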
# HEK293 = experiment: Cytotoxicity against human HEK293 cells after 24 hrs by MTT assay; type: cell-based; conditions: HEK293, 24 h; in short: as §2
# MDA-MB-231 = experiment: Cytotoxicity against human MDA-MB-231 cells after 48 hrs by MTT assay; type: functional, cell-based; conditions: MDA-MB-231, 48 h; in short: as §2
# MCF7 [5] = experiment: Cytotoxicity against human MCF7 cells after 72 hrs by MTT assay; type: functional, cell-based; conditions: MCF7, 72 h; in short: as §2
# MCF7 [6] = experiment: Cytotoxicity against human MCF7 cells after 48 hrs by MTT assay; type: functional, cell-based; conditions: MCF7, 48 h; in short: as §2
# Mus musculus [7] = experiment: Toxicity in Swiss albino mouse assessed as change in eosinophil count at 5 to 1000 mg/kg, po relative to control; type: organism-based; parameters: dose 5-1000 mg/kg, route oral; conditions: in vivo
# Mus musculus [8] = experiment: Toxicity in Swiss albino mouse assessed as change in monocyte count at 5 to 1000 mg/kg, po relative to control; type: organism-based; parameters: dose 5-1000 mg/kg, route oral; conditions: in vivo
# Mus musculus [9] = experiment: Toxicity in Swiss albino mouse assessed as change in neutrophil count at 5 to 1000 mg/kg, po relative to control; type: organism-based; parameters: dose 5-1000 mg/kg, route oral; conditions: in vivo
# Mus musculus [10] = experiment: Toxicity in Swiss albino mouse assessed as change in lymphocyte count at 5 to 1000 mg/kg, po relative to control; type: organism-based; parameters: dose 5-1000 mg/kg, route oral; conditions: in vivo
# Homo sapiens = species on record: Homo sapiens; experiment: Induction of microtubule stabilization (unknown origin) at 4 to 20 uM
# Mus musculus [11] = experiment: Toxicity in Swiss albino mouse assessed as absolute heart weight at 5 to 1000 mg/kg, po relative to control; type: organism-based; parameters: dose 5-1000 mg/kg, route oral; conditions: in vivo
# Mus musculus [12] = experiment: Toxicity in Swiss albino mouse assessed as relative brain weight at 5 to 1000 mg/kg, po relative to control; type: organism-based; parameters: dose 5-1000 mg/kg, route oral; conditions: in vivo
# In short: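 One oral dose (5–1000 mg/kg; DMSO then 0.7% carboxymethyl cellulose vehicle; controls vehicle-only) was given to groups of 6 mice (3 male, 3 female). On day 7 the animals were sacrificed and necropsied for gross pathology. Absolute and relative weights of vital organs were recorded and compared with control.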
# Mus musculus [13] = experiment: Toxicity in Swiss albino mouse assessed as mortality up to 1000 mg/kg, po; type: organism-based; parameters: dose 1000 mg/kg, route oral; conditions: in vivo
# In short: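 Acute oral toxicity per OECD guideline 423. Mice of 20–25 g, 3 male and 3 female per group (n = 6), acclimatised 7 days. Single oral dose of 5, 50, 300 or 1000 mg/kg in DMSO suspended in 0.7% carboxymethyl cellulose; controls got vehicle only. Mortality and clinical signs checked hourly on the dosing day, then daily. On day 7: body weight, haematology, serum biochemistry, necropsy and organ weights.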
# Mus musculus [14] = experiment: Toxicity in Swiss albino mouse assessed as change in cholesterol level at 300 mg/kg, po (reference value: 81.64 +/- 4.26 mg/dL); type: organism-based; parameters: dose 300 mg/kg, route oral; conditions: in vivo
# Mus musculus [15] = experiment: Toxicity in Swiss albino mouse assessed as change in cholesterol level at 50 mg/kg, po (reference value: 81.64 +/- 4.26 mg/dL); type: organism-based; parameters: dose 50 mg/kg, route oral; conditions: in vivo
# Mus musculus [16] = experiment: Toxicity in Swiss albino mouse assessed as change in serum protein level at 300 mg/kg, po (reference value: 1.11 +/- 0.14 mg/ml); type: organism-based; parameters: dose 300 mg/kg, route oral; conditions: in vivo
# Mus musculus [17] = experiment: Toxicity in Swiss albino mouse assessed as change in serum protein level at 5 mg/kg, po (reference value: 1.11 +/- 0.14 mg/ml); type: organism-based; parameters: dose 5 mg/kg, route oral; conditions: in vivo
# Mus musculus [18] = experiment: Toxicity in Swiss albino mouse assessed as change in triglyceride level at 300 mg/kg, po (reference value: 121.45 +/- 24.02 mg/dL); type: organism-based; parameters: dose 300 mg/kg, route oral; conditions: in vivo
# Mus musculus [19] = experiment: Toxicity in Swiss albino mouse assessed as change in creatinine level at 5 mg/kg, po (reference value: 0.63 +/- 0.18 mg/dL); type: organism-based; parameters: dose 5 mg/kg, route oral; conditions: in vivo
# Mus musculus [20] = experiment: Toxicity in Swiss albino mouse assessed as change in albumin level at 1000 mg/kg, po (reference value: 3.35 +/- 0.51 g/dL); type: organism-based; parameters: dose 1000 mg/kg, route oral; conditions: in vivo
# Mus musculus [21] = experiment: Toxicity in Swiss albino mouse assessed as change in albumin level at 300 mg/kg, po (reference value: 3.35 +/- 0.51 g/dL); type: organism-based; parameters: dose 300 mg/kg, route oral; conditions: in vivo
# Mus musculus [22] = experiment: Toxicity in Swiss albino mouse assessed as change in albumin level at 5 mg/kg, po (reference value: 3.35 +/- 0.51 g/dL); type: organism-based; parameters: dose 5 mg/kg, route oral; conditions: in vivo
# Mus musculus [23] = experiment: Toxicity in Swiss albino mouse assessed as change in SGOT level at 1000 mg/kg, po (reference value: 25.27 +/- 1.32 U/L); type: organism-based; parameters: dose 1000 mg/kg, route oral; conditions: in vivo
# Mus musculus [24] = experiment: Toxicity in Swiss albino mouse assessed as change in SGOT level at 300 mg/kg, po (reference value: 25.27 +/- 1.32 U/L); type: organism-based; parameters: dose 300 mg/kg, route oral; conditions: in vivo
# Mus musculus [25] = experiment: Toxicity in Swiss albino mouse assessed as change in SGOT level at 50 mg/kg, po (reference value: 25.27 +/- 1.32 U/L); type: organism-based; parameters: dose 50 mg/kg, route oral; conditions: in vivo
# Mus musculus [26] = experiment: Toxicity in Swiss albino mouse assessed as change in ALKP level at 1000 mg/kg, po (reference value: 218.67 +/- 12.43 U/L); type: organism-based; parameters: dose 1000 mg/kg, route oral; conditions: in vivo
# Mus musculus [27] = experiment: Toxicity in Swiss albino mouse assessed as change in ALKP level at 300 mg/kg, po (reference value: 218.67 +/- 12.43 U/L); type: organism-based; parameters: dose 300 mg/kg, route oral; conditions: in vivo
# Mus musculus [28] = experiment: Toxicity in Swiss albino mouse assessed as change in ALKP level at 50 mg/kg, po (reference value: 218.67 +/- 12.43 U/L); type: organism-based; parameters: dose 50 mg/kg, route oral; conditions: in vivo
# Mus musculus [29] = experiment: Toxicity in Swiss albino mouse assessed as change in RBC count at 1000 mg/kg, po (reference value: 5.43 +/- 0.27 million/mm'3); type: organism-based; parameters: dose 1000 mg/kg, route oral; conditions: in vivo
# Mus musculus [30] = experiment: Toxicity in Swiss albino mouse assessed as change in total haemoglobin level at 1000 mg/kg, po (reference value: 11.39 +/- 0.84 g/dL); type: organism-based; parameters: dose 1000 mg/kg, route oral; conditions: in vivo
# Mus musculus [31] = experiment: Toxicity in Swiss albino mouse assessed as change in body weight at 1000 mg/kg, po (reference value: 24.5 +/- 0.76 g); type: organism-based; parameters: dose 1000 mg/kg, route oral; conditions: in vivo
smiles,measurement,setting,value
CCOC(=O)/C=C/c1ccc(O)c(/C(=C/c2ccc(O)cc2)C(=O)OCC)c1,Activity,MCF7 [1],inactive
same,Activity,MCF7 [2],inactive
same,Activity,MCF7 [3],Dose-dependent effect
same,Activity,MCF7 [4],Active
same,IC50,HEK293,12 µM
same,IC50,MDA-MB-231,6.47 µM
same,IC50,MCF7 [5],3.27 µM
same,IC50,MCF7 [6],9.29 µM
same,Activity,Mus musculus [7],Non-toxic
same,Activity,Mus musculus [8],Non-toxic
same,Activity,Mus musculus [9],Non-toxic
same,Activity,Mus musculus [10],Non-toxic
same,Activity,Homo sapiens,Active
same,Activity,Mus musculus [11],Non-toxic
same,Activity,Mus musculus [12],Non-toxic
same,Activity,Mus musculus [13],Non-toxic
same,Activity,Mus musculus [14],77.65 mg/dL
same,Activity,Mus musculus [15],58.62 mg/dL
same,Activity,Mus musculus [16],0.92 mg/mL
same,Activity,Mus musculus [17],0.88 mg/mL
same,Activity,Mus musculus [18],134.38 mg/dL
same,Activity,Mus musculus [19],1.05 mg/dL
same,Activity,Mus musculus [20],3.86 g/dL
same,Activity,Mus musculus [21],2.59 g/dL
same,Activity,Mus musculus [22],3.17 g/dL
same,Activity,Mus musculus [23],53.29 U/L
same,Activity,Mus musculus [24],37.95 U/L
same,Activity,Mus musculus [25],34.34 U/L
same,Activity,Mus musculus [26],143.89 U/L
same,Activity,Mus musculus [27],217.42 U/L
same,Activity,Mus musculus [28],234.14 U/L
same,Activity,Mus musculus [29],5.15 million/mm3
same,Activity,Mus musculus [30],13.32 g/dL
same,Activity,Mus musculus [31],26.5 g
